{
  "source": "paper PMC8225578",
  "about": "(Journal of medicinal chemistry, 2021)",
  "key": {"PHF1 Tudor domain [1]": {"target": "T1, PHF1 Tudor domain (Homo sapiens, UniProt O43189)", "T1 sequence (O43189 25-87)": "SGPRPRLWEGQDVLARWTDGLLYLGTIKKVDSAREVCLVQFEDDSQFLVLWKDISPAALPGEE", "conditions": "previously reported 10-mer peptide; cited from earlier work"}, "PHF1 Tudor domain [2]": {"target": "T1, PHF1 Tudor domain", "experiment": "ITC binding to PHF1 Tudor domain", "conditions": "wildtype PHF1 Tudor domain"}, "PHF1 Tudor W41A": {"target": "PHF1 Tudor W41A (Homo sapiens, UniProt O43189, W41A)", "sequence (O43189 25-87 W41A)": "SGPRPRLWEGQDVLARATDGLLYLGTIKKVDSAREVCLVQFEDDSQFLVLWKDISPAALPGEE", "experiment": "ITC binding to PHF1 Tudor aromatic cage mutant W41A", "procedure,_shortened": "(§1)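 ITC at 25 °C in 25 mM Tris-HCl pH 7.5, 150 mM NaCl, 2 mM β-mercaptoethanol; typically 100 µM protein, 1 mM compound (10:1). 26 injections, 180 s apart, one-site fit. Fits reach Kd ~100 µM; weaker binding is reported >100 µM. Two independent runs, mean ± SD.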"}, "PHF1 Tudor Y47A": {"target": "PHF1 Tudor Y47A (Homo sapiens, UniProt O43189, Y47A)", "sequence (O43189 25-87 Y47A)": "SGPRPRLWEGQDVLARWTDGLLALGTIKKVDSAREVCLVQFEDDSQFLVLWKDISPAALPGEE", "experiment": "ITC binding to PHF1 Tudor aromatic cage mutant Y47A", "procedure,_shortened": "as §1"}, "PHF1 Tudor F65A": {"target": "PHF1 Tudor F65A (Homo sapiens, UniProt O43189, F65A)", "sequence (O43189 25-87 F65A)": "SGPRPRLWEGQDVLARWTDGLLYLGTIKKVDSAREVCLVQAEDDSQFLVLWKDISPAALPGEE", "experiment": "ITC binding to PHF1 Tudor aromatic cage mutant F65A", "procedure,_shortened": "as §1"}, "[3]": {"target": "H3K36me3 peptide 31-40 (Homo sapiens) (UniProt P68431)", "conditions": "cited from earlier work"}, "[4]": {"target": "H3K36me3 15-residue peptide (Homo sapiens) (UniProt P68431)", "conditions": "cited from earlier work"}, "[5]": {"target": "PHF19 Tudor domain (residues 49-115), N-terminal His tag", "experiment": "ITC"}, "[6]": {"target": "PHF1 Tudor domain (residues 25-87) Y47A, N-terminal His tag (UniProt O43189-1 25-87, Y47A)", "sequence (O43189 25-87 Y47A)": "as the sequence (O43189 25-87 Y47A) above", "experiment": "ITC"}, "[7]": {"target": "T2, PHF1 Tudor domain (residues 25-87), N-terminal His tag (UniProt O43189-1 25-87)", "T2 sequence (O43189 25-87)": "as the sequence (O43189 25-87) above", "experiment": "ITC"}, "[8]": {"target": "T2, PHF1 Tudor domain (residues 25-87), …", "experiment": "ITC", "remark": "listed apart in the source"}},
  "note": "Where two headings read alike, the source gives them in different places. Starred links: 1 amine or outer side, 2 acyl side, 3 side chain; linkers in the order of their positions; H or OH if unused. Non-standard residues stand in square brackets, D forms with d. Residues, ends and D or L forms follow the SMILES beside them. No end group written: not given here. X2 = N6‑isopropyl‑N6‑phenethyl‑lysine, CC(C)N(CCCC[C@H](N[*:1])C(=O)[*:2])CCc1ccccc1; Lys(Et,iPr) = CCN(CCCC[C@H](N)C(=O)O)C(C)C; Me3 = trimethyl (on lysine, Kme3)",
  "data": [
    {"molecule": "H3(31—40): previously reported 10-mer H3K36me3 peptide (ATGGVK(Me3)KPHR; UniProt P68431 32-41, looked up, fragment)", "values": [
      {"measurement": "Kd", "setting": "PHF1 Tudor domain [1]", "value": "16 ± 4", "unit": "µM"}
    ]},
    {"molecule": "CCN(CCCC[C@H](NC(=O)[C@@H](NC(=O)CNC(=O)CN)C(C)C)C(=O)N[C@@H](CCCCN)C(=O)N1CCC[C@H]1C(=O)N[C@@H](CC(C)C)C(=O)N[C@@H](CCCNC(=N)N)C(N)=O)C(C)C", "note": "[UNC7643, Amino(((S)-5-amino-4-((S)-2-((S)-1-((2S,5S,8S)-14-amino-2-(4-aminobutyl)-5-(4-(ethyl(isopropyl)amino)butyl)-8-isopropyl-4,7,10,13-tetraoxo-3,6,9,12-tetraazatetradecanoyl)pyrrolidine-2-carboxamido)-4-methylpentanamido)-5-oxopentyl)amino)methaniminium] (H-GGV[Lys(Et,iPr)]KPLR-NH2)", "values": [
      {"measurement": "fold less potent than UNC6641", "setting": "PHF1 Tudor domain [2]", "value": "about 10 fold"},
      {"measurement": "binding to mutant (in words)", "setting": "PHF1 Tudor W41A", "value": "failed to bind"},
      {"measurement": "binding to mutant (in words)", "setting": "PHF1 Tudor Y47A", "value": "failed to bind"},
      {"measurement": "binding to mutant (in words)", "setting": "PHF1 Tudor F65A", "value": "failed to bind"}
    ]},
    {"molecule": "PHF1 Tudor (from UniProt O43189)", "values": [
      {"measurement": "Kd", "setting": "[3]", "value": 16, "unit": "µM"}
    ]},
    {"molecule": "PHF1 (from UniProt O43189)", "values": [
      {"measurement": "Kd", "setting": "[4]", "value": 4, "unit": "µM"}
    ]},
    {"molecule": "GGV[X2]KPLR-NH2", "note": "[UNC6641]", "values": [
      {"measurement": "Kd", "setting": "[5]", "value": 2.1, "unit": "µM"},
      {"measurement": "Kd", "setting": "[6]", "value": "> 100", "unit": "µM"}
    ]},
    {"molecule": "GGVK(Me3)KPHR-NH2", "note": "[H3K36me3 peptide H3(33-40), GGVKme3KPHR]", "values": [
      {"measurement": "Kd", "setting": "[7]", "value": 22.3, "unit": "µM"}
    ]},
    {"molecule": "GGV[N6‑ethyl‑N6‑isopropyl‑lysine]KPLR-NH2", "note": "[UNC7643]", "values": [
      {"measurement": "Kd", "setting": "[8]", "value": 10.1, "unit": "µM"},
      {"measurement": "Kd", "setting": "[6]", "value": "> 100", "unit": "µM"}
    ]},
    {"molecule": "VGVK(Me3)KPH-NH2", "note": "[H3K36me3 peptide H3(33-39) G33V, VGVKme3KPH]", "values": [
      {"measurement": "Kd", "setting": "[7]", "value": 48, "unit": "µM"}
    ]},
    {"molecule": "GGVK(Me3)KPH-NH2", "note": "[H3K36me3 peptide H3(33-39), GGVKme3KPH]", "values": [
      {"measurement": "Kd", "setting": "[7]", "value": 52, "unit": "µM"}
    ]},
    {"molecule": "GGV[N6‑ethyl‑N6‑(1-(furan-2-yl)ethyl)‑lysine]KPLR-NH2", "note": "[UNC6640]", "values": [
      {"measurement": "Kd", "setting": "[8]", "value": 17.9, "unit": "µM"}
    ]}
  ]
}
